In ChEMBL document CHEMBL1132700, “Design, synthesis, structure-activity relationships, and biological characterization of novel arylalkoxyphenylalkylamine sigma ligands as potential antipsychotic drugs” (J Med Chem, 1999):

Tests used:
[1] = molecular target: D(2) dopamine receptor (Rattus norvegicus, UniProt P61169); test: Inhibitory concentration against radioligand [3H](-)-sulpiride binding to Dopamine receptor D2 in rat
How it was run: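 Striatal membranes from male Wistar rats (200–250 g), homogenized in 50 mM Tris/HCl pH 7.7, washed by repeated 50000g spins. Filtration on PEI-soaked glass-fiber filters, then scintillation counting. IC50 by nonlinear curve fitting, duplicate determinations.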

[2] = tested on: Mus musculus; test: Effect at an intraperitoneal dose of 30 mg/Kg against (+)-SKF-10047-induced stereotyped behavior in mice was determined; type: functional
How it was run: (§1)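 Male ICR mice (25–30 g, 10 per group) acclimatized at least 1 h. Test drug given orally 30 min before (+)-SKF10,047 30 mg/kg ip. Stereotypy scored on a 0–5 scale from 10 min post-injection, every 5 min for 40 min. Vehicle plus three doses were tested. Total score expressed as percent of control, and ED25 derived.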

[3] = molecular target: Sigma non-opioid intracellular receptor 1 (Rattus norvegicus, UniProt Q9R0C9); test: Inhibitory concentration against radioligand [3H]3-PPP binding to Sigma opioid receptor type 1 in rat brain membrane; type: cell membranes
Sequence of Sigma non-opioid intracellular receptor 1 (Q9R0C9 whole entry): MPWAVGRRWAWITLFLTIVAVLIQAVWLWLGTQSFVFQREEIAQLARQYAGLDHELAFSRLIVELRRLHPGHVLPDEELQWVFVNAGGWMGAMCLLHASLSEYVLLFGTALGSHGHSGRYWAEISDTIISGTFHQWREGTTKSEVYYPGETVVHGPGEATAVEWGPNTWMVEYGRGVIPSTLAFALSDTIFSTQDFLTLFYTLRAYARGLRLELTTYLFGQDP
How it was run: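 Rat whole-brain membranes from male Wistar rats (200–250 g), homogenized in 50 mM Tris/HCl pH 7.7, washed by repeated 50000g spins. Incubated with 2 nM [3H]-(+)-3-PPP and at least five concentrations of unlabeled drug. Filtered on polyethylenimine-soaked glass-fiber filters and counted by scintillation. IC50 from nonlinear curve fitting of competition data, duplicate determinations.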

[4] = molecular target: T1, 5-hydroxytryptamine receptor 1A (Rattus norvegicus, UniProt P19327); test: Inhibitory concentration against radioligand [3H]hydroxy-2-(di-n-propylamino)-tetralin binding to 5-hydroxytryptamine 1A receptor in rat
T1 sequence (P19327 whole entry): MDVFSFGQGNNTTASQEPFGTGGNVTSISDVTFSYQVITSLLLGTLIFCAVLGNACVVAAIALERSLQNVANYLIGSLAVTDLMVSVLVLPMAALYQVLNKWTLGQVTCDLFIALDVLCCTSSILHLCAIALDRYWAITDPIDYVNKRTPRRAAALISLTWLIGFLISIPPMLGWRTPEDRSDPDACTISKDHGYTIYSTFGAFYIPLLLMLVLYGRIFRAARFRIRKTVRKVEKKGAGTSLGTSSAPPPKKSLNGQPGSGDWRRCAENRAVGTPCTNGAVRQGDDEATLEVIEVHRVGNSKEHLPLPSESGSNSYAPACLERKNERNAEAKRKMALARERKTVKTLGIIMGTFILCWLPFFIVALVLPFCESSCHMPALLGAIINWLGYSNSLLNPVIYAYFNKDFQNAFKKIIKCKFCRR
How it was run: (§2)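 Male Wistar rat brain membranes in 50 mM Tris/HCl pH 7.7. Radioligands: PCP site 5 nM [3H]-PCP; D1 1 nM [3H]-SCH23390; 5-HT1A 0.2 nM [3H]-8-OH-DPAT; 5-HT2 5 nM [3H]-ketanserin; α1 0.2 nM [3H]-prazosin. Competition with at least five drug concentrations, filtration on PEI-soaked glass-fiber filters, scintillation counting, IC50 by nonlinear curve fit.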

[5] = molecular target: Serotonin 2 (5-HT2) receptor (Rattus norvegicus, UniProt P30994+P08909+P14842); test: Inhibitory concentration against radioligand [3H]ketanserin binding to 5-hydroxytryptamine 2 receptor in rat; how it was run: as §2
[6] = molecular target: D(1A) dopamine receptor (Rattus norvegicus, UniProt P18901); test: Inhibitory concentration against radioligand [3H]SCH-23390 binding to Dopamine receptor D1 in rat; how it was run: as §2
Sequence of D(1A) dopamine receptor (P18901 whole entry): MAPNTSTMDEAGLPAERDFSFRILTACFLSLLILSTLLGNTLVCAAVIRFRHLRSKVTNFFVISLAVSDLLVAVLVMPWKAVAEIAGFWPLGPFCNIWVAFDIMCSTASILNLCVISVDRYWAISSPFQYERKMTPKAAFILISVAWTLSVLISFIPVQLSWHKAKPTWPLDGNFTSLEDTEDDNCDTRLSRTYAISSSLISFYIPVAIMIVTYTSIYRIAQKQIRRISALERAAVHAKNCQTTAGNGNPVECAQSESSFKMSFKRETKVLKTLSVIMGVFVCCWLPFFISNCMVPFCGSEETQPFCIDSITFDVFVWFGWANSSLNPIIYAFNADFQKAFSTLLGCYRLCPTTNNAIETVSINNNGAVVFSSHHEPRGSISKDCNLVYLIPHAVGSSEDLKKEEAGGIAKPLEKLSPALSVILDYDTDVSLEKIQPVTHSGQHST

[7] = organism: Mus musculus; test: Effective dose against (+)-SKF-10047-induced stereotyped behavior in mice was determined; type: functional; how it was run: as §1
[8] = tested on: Mus musculus; test: Effect at an intraperitoneal dose of 10 mg/kg against methamphetamine-induced hyperlocomotion in mice; type: functional
[9] = molecular target: Glutamate receptor ionotropic, NMDA 1 (Rattus norvegicus, UniProt P35439); test: Inhibitory concentration against radioligand [3H]PCP binding to PCP site of N-methyl-D-aspartate glutamate receptor in rat; how it was run: as §2
[10] = molecular target: T2, Adrenergic receptor alpha-1 (Rattus norvegicus, UniProt P15823+P23944+P43140); test: Inhibitory concentration against radioligand [3H]prazosin binding to Alpha-1 adrenergic receptor in rat; how it was run: as §2
T2 sequence (P15823 whole entry): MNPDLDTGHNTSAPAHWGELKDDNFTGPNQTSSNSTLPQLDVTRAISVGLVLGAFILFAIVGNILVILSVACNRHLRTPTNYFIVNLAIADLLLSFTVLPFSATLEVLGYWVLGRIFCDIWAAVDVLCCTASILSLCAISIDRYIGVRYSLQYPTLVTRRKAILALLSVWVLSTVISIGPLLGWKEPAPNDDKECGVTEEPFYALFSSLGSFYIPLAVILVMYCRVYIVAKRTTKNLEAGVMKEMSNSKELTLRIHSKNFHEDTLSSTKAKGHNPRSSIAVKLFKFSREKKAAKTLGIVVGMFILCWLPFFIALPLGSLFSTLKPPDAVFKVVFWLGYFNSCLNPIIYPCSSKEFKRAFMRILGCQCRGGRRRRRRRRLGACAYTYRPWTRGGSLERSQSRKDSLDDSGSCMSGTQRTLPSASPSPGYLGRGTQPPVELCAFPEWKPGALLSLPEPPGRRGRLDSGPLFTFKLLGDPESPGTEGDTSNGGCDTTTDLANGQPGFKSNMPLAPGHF
T2 sequence (P23944 whole entry): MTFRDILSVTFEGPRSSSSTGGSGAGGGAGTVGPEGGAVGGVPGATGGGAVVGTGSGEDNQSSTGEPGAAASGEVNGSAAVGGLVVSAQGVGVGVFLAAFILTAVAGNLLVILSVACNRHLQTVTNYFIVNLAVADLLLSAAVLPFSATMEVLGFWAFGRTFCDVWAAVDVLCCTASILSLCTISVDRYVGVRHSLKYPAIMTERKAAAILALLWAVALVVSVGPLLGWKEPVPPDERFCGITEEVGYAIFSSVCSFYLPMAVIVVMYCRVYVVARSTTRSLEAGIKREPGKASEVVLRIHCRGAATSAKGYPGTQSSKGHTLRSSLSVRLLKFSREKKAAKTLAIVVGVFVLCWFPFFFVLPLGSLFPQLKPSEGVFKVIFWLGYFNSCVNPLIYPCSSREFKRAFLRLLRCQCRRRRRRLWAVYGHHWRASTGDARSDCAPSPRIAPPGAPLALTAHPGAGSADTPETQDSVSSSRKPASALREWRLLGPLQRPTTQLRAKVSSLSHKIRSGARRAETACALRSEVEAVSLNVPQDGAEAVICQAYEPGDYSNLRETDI
T2 sequence (P43140 whole entry): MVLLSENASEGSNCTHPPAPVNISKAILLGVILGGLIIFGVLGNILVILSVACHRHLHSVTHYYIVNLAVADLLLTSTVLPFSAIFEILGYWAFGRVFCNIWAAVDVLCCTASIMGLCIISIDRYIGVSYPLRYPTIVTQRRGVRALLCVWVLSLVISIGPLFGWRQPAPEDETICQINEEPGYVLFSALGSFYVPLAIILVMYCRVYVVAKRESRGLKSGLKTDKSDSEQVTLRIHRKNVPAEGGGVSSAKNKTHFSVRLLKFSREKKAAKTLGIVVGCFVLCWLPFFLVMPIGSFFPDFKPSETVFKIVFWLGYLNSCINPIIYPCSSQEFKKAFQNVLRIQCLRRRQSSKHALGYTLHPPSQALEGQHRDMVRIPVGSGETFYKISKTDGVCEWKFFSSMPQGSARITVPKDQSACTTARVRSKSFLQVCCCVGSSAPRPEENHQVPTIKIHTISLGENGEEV

Sequence of D(2) dopamine receptor (P61169 whole entry): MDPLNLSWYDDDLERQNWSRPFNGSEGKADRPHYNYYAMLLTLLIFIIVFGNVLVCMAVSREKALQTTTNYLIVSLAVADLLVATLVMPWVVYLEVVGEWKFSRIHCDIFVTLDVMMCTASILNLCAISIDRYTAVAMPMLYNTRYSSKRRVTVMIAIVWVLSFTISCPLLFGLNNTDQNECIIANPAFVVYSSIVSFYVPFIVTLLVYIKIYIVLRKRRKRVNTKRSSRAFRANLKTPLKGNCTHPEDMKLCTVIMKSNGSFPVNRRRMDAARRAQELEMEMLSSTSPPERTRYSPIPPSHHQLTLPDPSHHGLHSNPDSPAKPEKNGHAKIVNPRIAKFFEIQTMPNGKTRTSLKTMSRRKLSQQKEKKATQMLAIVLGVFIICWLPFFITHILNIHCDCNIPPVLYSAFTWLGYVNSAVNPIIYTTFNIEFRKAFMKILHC

Row | SMILES | IC50 [1] | Control [2] | IC50 [3] | IC50 [4] | IC50 [5] | IC50 [6] | ED25 [7] | Control [8] | IC50 [9] | IC50 [10]
1 | CCCN(CCC)CCc1cccc(OC)c1OCc1ccccc1.O=C(O)C(=O)O | > 1 µM | 64% | 0.026 µM |  |  |  |  |  |  | 
2 | CCCN(CCC)CCc1ccc(OC)c(OCCc2ccccc2)c1.Cl | > 1 µM |  |  | 6.46 µM | > 1 µM | > 1 µM | 6.5 mg/kg | 119% | > 1 µM | 10.8 µM
3 | CCCN(CCC)CCCc1ccc(OC)c(OCCc2ccccc2)c1.Cl |  |  | 0.001 µM | 0.373 µM | > 1 µM | > 1 µM | 44 mg/kg | 99% | > 1 µM | 14.1 µM
4 | CCCN(CCC)CCc1cccc(OC)c1OCCc1ccccc1.Cl | > 1 µM |  |  | 3.58 µM | 8.8 µM | > 1 µM | 79 mg/kg | 98% | > 10 µM | 11.7 µM
